A number with no mark means an inactive call. The source made the active and inactive calls.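 How the source made its calls: active means at least one off-target enzyme showing weaker fluorescent probe labeling in any proteome panel; inactive means no off-target enzyme affected in any panel.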
System: Membrane Proteome
Experiment: proteome-wide probe labelling blockade by competitive ABPP – cell lysate, gel-based fluorescence, soluble and membrane fractions, selectivity assay for PAD4 inhibitor project, late-stage follow-up (AID 651628)
Conditions: MCF7 proteome, CA-Rh gel-based ABPP, anti-target count, at 50 µM, active compounds read high
How it was run: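 Material: MCF7 cell proteome, soluble or membrane fraction | Medium: DPBS | Doses: Compound at 10 or 50 µM | Schedule: Compound 1 h, probe 1 h, 25 °C | Measured by: SDS-PAGE separation with in-gel fluorescence scanning of labelled bands | Control set: DMSO-only reference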

SMILES | number of anti-targets
COC1=C(I)C(=O)c2nc(C#N)ccc2C1=O | > 5 (active)
O=C1C=C(Br)C(=O)c2ncccc21 | > 5 (active)
NC1=CC(=O)c2cccnc2C1=O | 0
NC1=CC(=O)c2ccc(-c3cccc(C(=O)O)n3)nc2C1=O | 0
NC1=CC(=O)c2ccc(-c3ccccn3)nc2C1=O | 0
COC1=C(Br)C(=O)c2ncccc2C1=O | > 5 (active)
COC(=O)c1cccc(-c2ccc3c(n2)C(=O)C(N)=CC3=O)n1 | 0
COC(=O)c1cccc(-c2ccc3c(n2)C(=O)C(Br)=CC3=O)n1 | > 5 (active)
O=C1C(O)=C(O)C(=O)c2ncccc21 | > 5 (active)
COC1=C(Br)C(=O)c2nc(-c3ccccn3)ccc2C1=O | > 5 (active)
COC(=O)c1nc(C(=O)OC)c(NC(C)=O)c(-c2ccccc2Br)c1C | 0
COC1=C(N)C(=O)c2nc(-c3nc(C(=O)O)c(C)c(-c4ccc(OC)c(OC)c4O)c3N)ccc2C1=O | 0
COC1=CC(=O)c2nc(C#N)ccc2C1=O | > 5 (active)
COC1=C(N)C(=O)c2ncccc2C1=O | 0

Reference: PubChem BioAssay AID651628 (The Scripps Research Institute Molecular Screening Center, 2012)
